ChEMBL document CHEMBL1143773, “Synthesis and studies on antidepressant and anticonvulsant activities of some 3-(2-furyl)-pyrazoline derivatives” (Eur J Med Chem, 2007)
Activity calls are given as the source filed them. No cut-off for these calls is given here.

Tests used:
[1] = test system: Mus musculus; assay: Antidepressant activity in Albino mouse assessed as duration of immobility at 10 mg/kg, ip by forced-swimming test; format: functional; conditions: route intraperitoneal
Summary of the method: (§1)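 Porsolt forced-swim test in albino mice. Drug given ip at 0.5 ml/20 g body weight, 1 h before testing. Controls received 1% aqueous Tween 80. Each mouse was placed singly in a water-filled Plexiglas cylinder for 6 min. Immobility (floating upright with only slight movements to stay afloat) was timed over the last 4 min.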

[2] = test system: Mus musculus; assay: Neurotoxicity in Albino mouse at 100 mg/kg, ip after 30 mins by RotaRod test; format: toxicity, organism-based; set-up: dose 100 mg/kg, route intraperitoneal; conditions: in vivo, 0.5 h
Summary of the method: (§2)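 Phase I protocol of the NINCDS antiepileptic drug development programme in albino mice, covering MES, subcutaneous pentylenetetrazole (metrazol) and rotarod neurotoxicity. Doses were 30, 100 and 300 mg/kg, read at 1/2 h and 4 h. One animal per dose and time point, scored as 0/1 (no activity) or 1/1 (noticeable activity).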

[3] = test system: Mus musculus; assay: Neurotoxicity in Albino mouse at 300 mg/kg, ip after 4 hrs by RotaRod test; format: toxicity, organism-based; set-up: dose 300 mg/kg, route intraperitoneal; conditions: in vivo; summary of the method: as §2
[4] = test system: Mus musculus; assay: Neurotoxicity in Albino mouse at 30 mg/kg, ip after 4 hrs by RotaRod test; format: toxicity, organism-based; set-up: dose 30 mg/kg, route intraperitoneal; conditions: in vivo; summary of the method: as §2
[5] = test system: Mus musculus; assay: Anticonvulsant activity in Albino mouse by MES test at 300 mg/kg, ip after 30 mins; format: functional, organism-based; set-up: dose 300 mg/kg; summary of the method: as §2
[6] = test system: Mus musculus; assay: Anticonvulsant activity against metrazole-induced seizures in Albino mouse at 30 mg/kg, ip after 4 hrs by scMet; format: functional, organism-based; set-up: dose 30 mg/kg; summary of the method: as §2
[7] = test system: Mus musculus; assay: Neurotoxicity in Albino mouse at 300 mg/kg, ip after 30 mins by RotaRod test; format: toxicity, organism-based; set-up: dose 300 mg/kg, route intraperitoneal; conditions: in vivo, 0.5 h; summary of the method: as §2
[8] = test system: Mus musculus; assay: Neurotoxicity in Albino mouse at 30 mg/kg, ip after 30 mins by RotaRod test; format: toxicity, organism-based; set-up: dose 30 mg/kg, route intraperitoneal; conditions: in vivo, 0.5 h; summary of the method: as §2
[9] = test system: Mus musculus; assay: Anticonvulsant activity against metrazole-induced seizures in Albino mouse at 100 mg/kg, ip after 30 mins by scMet assay; format: functional, organism-based; set-up: dose 100 mg/kg; summary of the method: as §2
[10] = test system: Mus musculus; assay: Anticonvulsant activity in Albino mouse by MES test at 100 mg/kg, ip after 30 mins; format: functional, organism-based; set-up: dose 100 mg/kg; summary of the method: as §2
[11] = test system: Mus musculus; assay: Anticonvulsant activity against metrazole-induced seizures in Albino mouse at 30 mg/kg, ip after 30 mins by scMet assay; format: functional, organism-based; set-up: dose 30 mg/kg; summary of the method: as §2
[12] = test system: Mus musculus; assay: Anticonvulsant activity in Albino mouse at 300 mg/kg, ip after 4 hrs by MES test; format: functional, organism-based; set-up: dose 300 mg/kg; summary of the method: as §2
[13] = test system: Mus musculus; assay: Neurotoxicity in Albino mouse at 100 mg/kg, ip after 4 hrs by RotaRod test; format: toxicity, organism-based; set-up: dose 100 mg/kg, route intraperitoneal; conditions: in vivo; summary of the method: as §2
[14] = test system: Mus musculus; assay: Anticonvulsant activity in Albino mouse by MES test at 30mg/kg, ip after 30 mins; format: functional, organism-based; summary of the method: as §2
[15] = test system: Mus musculus; assay: Antidepressant activity in Albino mouse assessed as duration of immobility at 10 mg/kg, ip by forced-swimming test relative to control; format: functional; conditions: route intraperitoneal; summary of the method: as §1
[16] = test system: Mus musculus; assay: Anticonvulsant activity against metrazole-induced seizures in Albino mouse at 300 mg/kg, ip after 30 mins by scMet assay; format: functional, organism-based; set-up: dose 300 mg/kg; summary of the method: as §2
[17] = test system: Mus musculus; assay: Anticonvulsant activity against metrazole-induced seizures in Albino mouse at 300 mg/kg, ip after 4 hrs by scMet assay; format: functional, organism-based; set-up: dose 300 mg/kg; summary of the method: as §2
[18] = test system: Mus musculus; assay: Anticonvulsant activity in Albino mouse at 100 mg/kg, ip after 4 hrs by MES test; format: functional, organism-based; set-up: dose 100 mg/kg; summary of the method: as §2
[19] = test system: Mus musculus; assay: Anticonvulsant activity against metrazole-induced seizures in Albino mouse at 100 mg/kg, ip after 4 hrs by scMet assay; format: functional, organism-based; set-up: dose 100 mg/kg; summary of the method: as §2
[20] = test system: Mus musculus; assay: Anticonvulsant activity in Albino mouse at 30 mg/kg, ip after 4 hrs by MES test; format: functional, organism-based; set-up: dose 30 mg/kg; summary of the method: as §2

Row | SMILES | Activity [1] | Activity [2] | Activity [3] | Activity [4] | Activity [5] | Activity [6] | Activity [7] | Activity [8] | Activity [9] | Activity [10] | Activity [11] | Activity [12] | Activity [13] | Activity [14] | Activity [15] | Activity [16] | Activity [17] | Activity [18] | Activity [19] | Activity [20]
1 | S=C(Nc1ccccc1)N1N=C(c2ccco2)CC1c1ccco1 (configuration not stated) | 181 s | Not Active | Not Active | Not Active | inactive | inactive | Not Active | Not Active | Active | inactive | inactive | inactive | Not Active | inactive | -13.81% | Active | inactive | inactive | inactive | inactive
2 | CCNC(=S)N1N=C(c2ccco2)CC1c1ccco1 (configuration not stated) | 211 s | Not Active | Not Active | Not Active | inactive | inactive | Not Active | Not Active | Active | inactive | Active | inactive | Not Active | inactive | 0.48% | Active | Active | inactive | inactive | inactive
3 | CNC(=S)N1N=C(c2ccco2)CC1c1ccccc1 (configuration not stated) | 201 s | Not Active | Not Active | Not Active | inactive | inactive | Not Active | Not Active | inactive | inactive | inactive | inactive | Not Active | inactive | -4.28% | inactive | inactive | inactive | inactive | inactive
4 | N[C@H]1C[C@@H]1c1ccccc1.O=S(=O)(O)O | 57 s |  |  |  |  |  |  |  |  |  |  |  |  |  | -72.85% |  |  |  |  | 
5 | NC(=S)N1N=C(c2ccco2)CC1c1ccco1 (configuration not stated) | 182 s | Not Active | Not Active | Not Active | inactive | inactive | Not Active | Not Active | Active | inactive | Active | Active | Not Active | inactive | -13.33% | Active | inactive | inactive | inactive | inactive
6 | C=CCNC(=S)N1N=C(c2ccco2)CC1c1ccco1 (configuration not stated) | 144 s | Not Active | Not Active | Not Active | inactive | inactive | Not Active | Not Active | inactive | inactive | inactive | Active | Not Active | inactive | -31.42% | inactive | Active | Active | Active | inactive
7 | c1ccc(N2N=C(c3ccco3)CC2c2ccco2)cc1 (configuration not stated) | 169 s | Not Active | Not Active | Not Active | Active | inactive | Not Active | Not Active | inactive | Active | inactive | inactive | Not Active | inactive | -19.52% | inactive | inactive | inactive | inactive | inactive
8 | C=CCNC(=S)N1N=C(c2ccco2)CC1c1ccccc1 (configuration not stated) | 190 s | Not Active | Not Active | Not Active | Active | inactive | Not Active | Not Active | inactive | Active | inactive | inactive | Not Active | inactive | -9.52% | inactive | inactive | inactive | inactive | inactive
9 | CCNC(=S)N1N=C(c2ccco2)CC1c1ccccc1 (configuration not stated) | 139 s | Not Active | Not Active | Not Active | inactive | inactive | Not Active | Not Active | inactive | inactive | inactive | inactive | Not Active | inactive | -33.8% | Active | inactive | inactive | inactive | inactive
10 | S=C(Nc1ccccc1)N1N=C(c2ccco2)CC1c1ccccc1 (configuration not stated) | 184 s | Not Active | Not Active | Not Active | inactive | inactive | Not Active | Not Active | inactive | inactive | inactive | Active | Not Active | inactive | -12.38% | inactive | inactive | inactive | inactive | inactive
11 | c1ccc(C2CC(c3ccco3)=NN2c2ccccc2)cc1 (configuration not stated) | 213 s | Not Active | Not Active | Not Active | inactive | inactive | Not Active | Not Active | inactive | inactive | inactive | inactive | Not Active | inactive | 1.42% | inactive | Active | inactive | inactive | inactive
